From ChEMBL document CHEMBL4002548 (Eur J Med Chem, 2017)
Values belong to the compound of their own block, whether it stands above or below them.

What was measured:
KG-1 = test: Antiproliferative activity against FGFR1-translocated human KG1 cells after 72 hrs by CCK8/SRB assay; type: functional, cell-based; settings: KG-1, 72 h
In short: (§1)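 Cells seeded, then exposed next day to a range of compound concentrations for 72 h. Proliferation read by sulforhodamine B or CCK-8. IC50 obtained by four-parameter concentration–response curve fitting from two separate experiments. BaF3 lines stably express constitutively active TEL-FGFR4, TEL-KDR, CCDC6-RET or CCDC6-RET-V804M.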

[1] = molecular target: T1, Fibroblast growth factor receptor 1 (Homo sapiens, UniProt P11362); test: Inhibition of recombinant FGFR1 (unknown origin) using poly (Glu, Tyr) 4:1 after 60 mins by ELISA method
Target sequence in this assay (P11362 whole entry): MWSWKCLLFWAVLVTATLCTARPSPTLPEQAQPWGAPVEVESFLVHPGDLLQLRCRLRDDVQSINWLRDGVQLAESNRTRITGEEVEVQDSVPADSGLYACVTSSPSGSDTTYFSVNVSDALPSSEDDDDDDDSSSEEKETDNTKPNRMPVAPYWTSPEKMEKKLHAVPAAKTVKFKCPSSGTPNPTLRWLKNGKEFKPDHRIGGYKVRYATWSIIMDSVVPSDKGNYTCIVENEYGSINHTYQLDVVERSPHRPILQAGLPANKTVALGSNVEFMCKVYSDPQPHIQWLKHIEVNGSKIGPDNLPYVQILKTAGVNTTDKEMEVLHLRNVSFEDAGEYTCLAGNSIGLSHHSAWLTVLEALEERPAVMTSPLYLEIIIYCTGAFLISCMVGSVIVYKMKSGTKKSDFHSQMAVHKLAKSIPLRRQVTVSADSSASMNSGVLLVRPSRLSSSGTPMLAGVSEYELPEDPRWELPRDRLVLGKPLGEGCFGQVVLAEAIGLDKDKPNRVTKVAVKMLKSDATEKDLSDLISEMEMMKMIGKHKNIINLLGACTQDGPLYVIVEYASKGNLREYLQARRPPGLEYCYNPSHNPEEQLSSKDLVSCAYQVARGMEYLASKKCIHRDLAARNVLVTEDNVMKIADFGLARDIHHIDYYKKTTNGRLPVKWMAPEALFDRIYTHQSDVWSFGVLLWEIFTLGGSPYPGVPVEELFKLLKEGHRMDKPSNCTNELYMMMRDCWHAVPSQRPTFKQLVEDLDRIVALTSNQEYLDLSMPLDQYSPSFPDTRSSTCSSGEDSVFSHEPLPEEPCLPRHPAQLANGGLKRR

[2] = molecular target: Vascular endothelial growth factor receptor 2 (Homo sapiens, UniProt P35968); test: Inhibition of recombinant KDR (unknown origin) using poly (Glu, Tyr) 4:1 after 60 mins by ELISA method
NCI-H1581 [3] = test: Antiproliferative activity against FGFR1-amplified human NCI-H1581 cells after 72 hrs by CCK8/SRB assay; settings: NCI-H1581, 72 h
SNU-16 [4] = test: Antitumor activity against FGFR2-amplified human SNU16 cells xenografted in nude mouse assessed as tumor growth inhibition at 30 mg/kg, po qd administered for 18 days and measured on day 18 post last dose relative to vehicle-treated control; type: functional; settings: SNU-16, po, 432 h, read-out: TGI
In short: (§2)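 Male nude mice, 4-6 weeks old, kept under SPF conditions. Tumours grown s.c. from 5×10^6 cells, then passaged as 1 mm³ fragments by trocar. Randomised at 120–150 mm³ (n=6 treated, 12 vehicle). Compound given orally once daily, 10 days for NCI-H1581 and 18 days for SNU16. Calipers twice weekly; V = L×W²/2. TGI taken on final day from volume change versus vehicle.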

RT-112 = test: Antiproliferative activity against FGFR3-amplified human RT112 cells after 72 hrs by CCK8/SRB assay; type: functional, cell-based; settings: RT-112, 72 h; in short: as §1
[5] = Inhibition of recombinant RET […] mutant (unknown origin) using poly (Glu,Tyr) 4:1 as substrate after 60 mins by ELISA; set-up: species or system Homo sapiens
In short: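 Poly(Glu,Tyr) 4:1 pre-coated at 20 µg/mL as substrate. Reaction with 10 µmol/L ATP in HEPES pH 7.4 buffer containing MgCl2, MnCl2, Na3VO4 and DTT; compound in 1% DMSO, with 1% DMSO as negative control; started by adding kinase. Run 60 min at 37 °C. Phosphotyrosine detected with PY99 and HRP anti-mouse IgG, o-phenylenediamine colour read at 490 nm. IC50 from inhibition curves, two separate experiments.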

SNU-16 [6] = test: Antiproliferative activity against FGFR2-amplified human SNU16 cells after 72 hrs by CCK8/SRB assay; type: functional, cell-based; settings: SNU-16, 72 h; in short: as §1
BaF3 [7] = test: Antiproliferative activity against mouse BAF3 cells expressing CCDC6-RET […] mutant after 72 hrs by CCK8/SRB assay; type: functional, cell-based; settings: BaF3, 72 h; in short: as §1
BaF3 [8] = test: Antiproliferative activity against mouse BAF3 cells expressing TEL-FGFR4 fusion protein after 72 hrs by CCK8/SRB assay; type: functional, cell-based; settings: BaF3, 72 h; in short: as §1
[9] = molecular target: Epidermal growth factor receptor (Homo sapiens, UniProt P00533); test: Inhibition of recombinant EGFR (unknown origin) using poly (Glu,Tyr) 4:1 as substrate after 60 mins by ELISA
[10] = AUC (0 to 24 hrs) in mouse at 10 mg/kg, po; type: ADME, organism-based; set-up: time < 24 hr, dose 10 mg/kg, route oral; settings: in vivo
NCI-H1581 [11] = test: Antitumor activity against FGFR1-amplified human NCI-H1581 cells xenografted in nude mouse assessed as tumor growth inhibition at 5 mg/kg, po qd administered for 10 days and measured on day 10 post last dose relative to vehicle-treated control; type: functional; settings: 240 h, read-out: TGI; in short: as §2
[12] = molecular target: Fibroblast growth factor receptor 2 (Homo sapiens, UniProt P21802); test: Inhibition of recombinant FGFR2 (unknown origin) using poly (Glu,Tyr) 4:1 as substrate after 60 mins by ELISA
BaF3 [13] = test: Antiproliferative activity against mouse BAF3 cells expressing CCDC6-RET fusion protein after 72 hrs by CCK8/SRB assay; type: functional, cell-based; settings: BaF3, 72 h; in short: as §1
[14] = molecular target: Fibroblast growth factor receptor 4 (Homo sapiens, UniProt P22455); test: Inhibition of recombinant FGFR4 (unknown origin) using poly (Glu,Tyr) 4:1 as substrate after 60 mins by ELISA
[15] = molecular target: T1, Fibroblast growth factor receptor 1; test: Inhibition of FGFR1 phosphorylation in FGFR1 translocated human KG1 cells after 2 hrs by Western blot method
In short: (§3)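 KG1 cells treated with a range of compound concentrations for 2 h at 37 °C, then lysed in 1× SDS sample buffer. Lysates resolved by SDS–PAGE and blotted. Probes: phospho-FGFR1, FGFR, phospho-PLCγ, PLCγ, phospho-ERK1/2, ERK1/2, with GAPDH as loading control. Detection by HRP secondary and enhanced chemiluminescence.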
Target sequence in this assay (P11362 22-822 limits assumed): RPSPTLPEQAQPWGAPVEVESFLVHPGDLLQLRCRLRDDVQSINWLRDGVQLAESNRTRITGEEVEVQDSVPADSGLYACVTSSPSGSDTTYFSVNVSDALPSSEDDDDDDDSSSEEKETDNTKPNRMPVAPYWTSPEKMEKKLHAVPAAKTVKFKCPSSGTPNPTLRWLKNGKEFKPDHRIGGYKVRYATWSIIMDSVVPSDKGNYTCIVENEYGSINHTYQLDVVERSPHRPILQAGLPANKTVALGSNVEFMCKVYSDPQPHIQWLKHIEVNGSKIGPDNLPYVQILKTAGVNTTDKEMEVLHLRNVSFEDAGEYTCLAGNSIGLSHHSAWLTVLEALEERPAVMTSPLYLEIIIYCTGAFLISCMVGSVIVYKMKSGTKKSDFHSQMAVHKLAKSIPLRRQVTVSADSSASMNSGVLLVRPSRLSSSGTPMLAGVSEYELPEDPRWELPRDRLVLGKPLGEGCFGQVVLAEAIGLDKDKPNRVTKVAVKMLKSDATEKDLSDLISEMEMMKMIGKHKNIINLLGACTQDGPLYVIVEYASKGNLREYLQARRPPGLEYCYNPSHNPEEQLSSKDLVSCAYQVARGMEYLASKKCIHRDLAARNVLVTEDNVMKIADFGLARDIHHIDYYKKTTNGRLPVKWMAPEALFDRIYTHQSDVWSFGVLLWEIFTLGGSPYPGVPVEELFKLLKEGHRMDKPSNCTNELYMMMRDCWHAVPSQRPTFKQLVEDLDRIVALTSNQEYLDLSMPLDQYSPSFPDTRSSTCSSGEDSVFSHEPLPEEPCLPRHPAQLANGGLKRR

[16] = molecular target: Tyrosine-protein kinase ABL1 (Homo sapiens, UniProt P00519); test: Inhibition of recombinant ABL (unknown origin) using poly (Glu,Tyr) 4:1 as substrate after 60 mins by ELISA
NCI-H1581 [17] = test: Antitumor activity against FGFR1-amplified human NCI-H1581 cells xenografted in nude mouse assessed as tumor growth inhibition at 20 mg/kg, po qd administered for 10 days and measured on day 10 post last dose relative to vehicle-treated control; type: functional; settings: 240 h, read-out: TGI; in short: as §2
[18] = molecular target: Platelet-derived growth factor receptor beta (Homo sapiens, UniProt P09619); test: Inhibition of recombinant PDGFRbeta (unknown origin) using poly (Glu,Tyr) 4:1 as substrate after 60 mins by ELISA
SNU-16 [19] = test: Antitumor activity against FGFR2-amplified human SNU16 cells xenografted in nude mouse assessed as tumor growth inhibition at 20 mg/kg, po qd administered for 18 days and measured on day 18 post last dose relative to vehicle-treated control; type: functional; settings: SNU-16, po, 432 h, read-out: TGI; in short: as §2
[20] = molecular target: Proto-oncogene tyrosine-protein kinase Src (Homo sapiens, UniProt P12931); test: Inhibition of recombinant c-Src (unknown origin) using poly (Glu,Tyr) 4:1 as substrate after 60 mins by ELISA
[21] = molecular target: Fibroblast growth factor receptor 3 (Homo sapiens, UniProt P22607); test: Inhibition of recombinant FGFR3 (unknown origin) using poly (Glu,Tyr) 4:1 as substrate after 60 mins by ELISA
[22] = molecular target: Vascular endothelial growth factor receptor 1 (Homo sapiens, UniProt P17948); test: Inhibition of recombinant VEGFR1 (unknown origin) using poly (Glu,Tyr) 4:1 as substrate after 60 mins by ELISA
[23] = molecular target: Proto-oncogene tyrosine-protein kinase receptor Ret (Homo sapiens, UniProt P07949); test: Inhibition of recombinant RET (unknown origin) using poly (Glu,Tyr) 4:1 as substrate after 60 mins by ELISA
BaF3 [24] = test: Antiproliferative activity against mouse BAF3 cells expressing TEL-KDR fusion protein after 72 hrs by CCK8/SRB assay; type: functional, cell-based; settings: BaF3, 72 h; in short: as §1
[25] = molecular target: Platelet-derived growth factor receptor alpha (Homo sapiens, UniProt P16234); test: Inhibition of recombinant PDGFRalpha (unknown origin) using poly (Glu,Tyr) 4:1 as substrate after 60 mins by ELISA
[26] = molecular target: T1, Fibroblast growth factor receptor 1; test: Inhibition of FGFR1 in FGFR1 translocated human KG1 cells assessed as suppression of phosphorylated ERK after 2 hrs by Western blot analysis; in short: as §3
Target sequence in this assay (P11362 22-822 limits assumed): as above

[27] = molecular target: T1, Fibroblast growth factor receptor 1; test: Inhibition of FGFR1 in FGFR1 translocated human KG1 cells assessed as suppression of PLCgamma phosphorylation after 2 hrs by Western blot analysis; in short: as §3
Target sequence in this assay (P11362 22-822 limits assumed): as above

Sequence of Vascular endothelial growth factor receptor 2 (P35968 whole entry): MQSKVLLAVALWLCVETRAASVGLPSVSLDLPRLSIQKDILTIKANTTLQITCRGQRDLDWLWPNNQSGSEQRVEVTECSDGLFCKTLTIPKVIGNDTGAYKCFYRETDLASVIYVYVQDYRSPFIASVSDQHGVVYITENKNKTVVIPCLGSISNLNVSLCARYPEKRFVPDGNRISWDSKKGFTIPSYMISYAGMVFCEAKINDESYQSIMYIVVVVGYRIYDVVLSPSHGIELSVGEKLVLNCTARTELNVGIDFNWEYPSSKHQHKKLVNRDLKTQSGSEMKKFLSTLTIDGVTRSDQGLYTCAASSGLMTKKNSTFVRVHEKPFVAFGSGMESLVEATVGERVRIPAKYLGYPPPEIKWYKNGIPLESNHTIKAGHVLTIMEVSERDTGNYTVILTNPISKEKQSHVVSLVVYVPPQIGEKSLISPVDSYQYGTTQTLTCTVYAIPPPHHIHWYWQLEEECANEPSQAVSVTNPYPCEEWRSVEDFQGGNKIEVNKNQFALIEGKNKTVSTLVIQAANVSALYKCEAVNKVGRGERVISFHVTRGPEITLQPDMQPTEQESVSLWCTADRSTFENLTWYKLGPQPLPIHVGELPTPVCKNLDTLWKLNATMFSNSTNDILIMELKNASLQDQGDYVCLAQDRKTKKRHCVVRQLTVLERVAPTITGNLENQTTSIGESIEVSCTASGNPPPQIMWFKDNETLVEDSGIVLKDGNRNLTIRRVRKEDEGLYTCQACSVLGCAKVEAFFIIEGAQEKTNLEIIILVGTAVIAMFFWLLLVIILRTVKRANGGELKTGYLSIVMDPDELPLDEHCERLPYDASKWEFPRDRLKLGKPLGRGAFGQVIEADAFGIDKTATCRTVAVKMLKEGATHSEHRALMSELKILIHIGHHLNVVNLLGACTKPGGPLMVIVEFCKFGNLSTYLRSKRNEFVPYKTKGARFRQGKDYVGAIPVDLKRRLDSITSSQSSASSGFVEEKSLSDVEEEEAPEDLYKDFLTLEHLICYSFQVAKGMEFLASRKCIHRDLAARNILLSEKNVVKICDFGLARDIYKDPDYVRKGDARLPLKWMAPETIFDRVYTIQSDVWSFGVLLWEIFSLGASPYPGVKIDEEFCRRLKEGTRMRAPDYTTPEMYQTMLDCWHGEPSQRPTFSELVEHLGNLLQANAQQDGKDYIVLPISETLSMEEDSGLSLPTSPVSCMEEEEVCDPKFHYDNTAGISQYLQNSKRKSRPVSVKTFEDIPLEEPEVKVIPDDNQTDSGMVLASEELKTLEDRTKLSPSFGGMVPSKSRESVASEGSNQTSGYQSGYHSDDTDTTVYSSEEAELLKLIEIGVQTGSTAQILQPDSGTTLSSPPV
Sequence of Fibroblast growth factor receptor 2 (P21802 whole entry, the tested form may be a part): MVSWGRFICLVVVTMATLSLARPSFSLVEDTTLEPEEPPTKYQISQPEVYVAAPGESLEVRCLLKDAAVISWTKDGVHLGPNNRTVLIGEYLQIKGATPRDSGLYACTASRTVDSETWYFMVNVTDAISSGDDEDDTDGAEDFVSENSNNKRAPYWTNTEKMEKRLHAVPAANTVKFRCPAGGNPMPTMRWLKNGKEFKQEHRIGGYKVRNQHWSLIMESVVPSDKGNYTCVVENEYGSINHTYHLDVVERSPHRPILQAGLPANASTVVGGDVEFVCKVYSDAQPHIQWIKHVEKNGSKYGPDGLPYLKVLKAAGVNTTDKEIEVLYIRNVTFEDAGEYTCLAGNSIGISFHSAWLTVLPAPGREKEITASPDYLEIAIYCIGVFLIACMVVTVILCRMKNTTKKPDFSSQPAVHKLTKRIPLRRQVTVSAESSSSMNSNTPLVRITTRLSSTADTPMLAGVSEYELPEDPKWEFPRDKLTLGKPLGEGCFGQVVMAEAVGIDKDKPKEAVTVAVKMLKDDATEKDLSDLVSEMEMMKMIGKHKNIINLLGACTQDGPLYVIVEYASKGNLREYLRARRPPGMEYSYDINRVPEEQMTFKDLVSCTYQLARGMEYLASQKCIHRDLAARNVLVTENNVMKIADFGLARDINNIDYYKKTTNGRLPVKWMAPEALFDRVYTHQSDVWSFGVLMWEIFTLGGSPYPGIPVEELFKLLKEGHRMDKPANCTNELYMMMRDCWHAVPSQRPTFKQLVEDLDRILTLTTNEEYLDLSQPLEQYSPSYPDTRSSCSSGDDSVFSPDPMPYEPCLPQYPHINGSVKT
Sequence of Fibroblast growth factor receptor 3 (P22607 whole entry): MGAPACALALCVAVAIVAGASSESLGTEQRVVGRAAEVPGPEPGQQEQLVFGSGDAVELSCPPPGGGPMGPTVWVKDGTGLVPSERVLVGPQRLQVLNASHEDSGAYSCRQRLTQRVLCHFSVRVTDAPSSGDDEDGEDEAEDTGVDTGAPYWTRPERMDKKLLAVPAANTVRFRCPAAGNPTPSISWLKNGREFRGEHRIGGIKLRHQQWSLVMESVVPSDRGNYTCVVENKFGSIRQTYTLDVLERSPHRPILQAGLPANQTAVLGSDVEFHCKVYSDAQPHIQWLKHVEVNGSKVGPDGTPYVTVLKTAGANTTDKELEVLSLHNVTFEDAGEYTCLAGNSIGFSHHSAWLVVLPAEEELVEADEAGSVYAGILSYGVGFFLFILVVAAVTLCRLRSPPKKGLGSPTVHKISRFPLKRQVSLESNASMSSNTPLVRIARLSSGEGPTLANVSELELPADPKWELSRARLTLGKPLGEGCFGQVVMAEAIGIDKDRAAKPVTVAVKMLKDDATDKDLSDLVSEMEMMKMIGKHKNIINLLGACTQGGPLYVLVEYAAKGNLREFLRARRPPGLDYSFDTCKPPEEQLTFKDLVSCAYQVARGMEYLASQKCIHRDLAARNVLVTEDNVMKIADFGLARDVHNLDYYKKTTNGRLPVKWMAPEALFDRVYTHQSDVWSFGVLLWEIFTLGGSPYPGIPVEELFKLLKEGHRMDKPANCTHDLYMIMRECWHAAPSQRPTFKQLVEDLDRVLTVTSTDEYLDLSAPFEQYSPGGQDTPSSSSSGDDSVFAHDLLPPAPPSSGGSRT

Compound: COc1ccc(C(=O)Nc2ccc(CN3CCN(C)CC3)c(C(F)(F)F)c2)cc1C#Cc1cncc2ccccc12
- IC50 (KG-1): > 500 nM

Compound: CN1CCN(Cc2ccc(NC(=O)c3cccc(C#Cc4cncc5ccccc45)n3)cc2C(F)(F)F)CC1
- IC50 [1]: > 100 nM

Compound: Cc1ccc(C(=O)Nc2ccc(CN3CCN(C)CC3)c(C(F)(F)F)c2)cc1C#Cc1cncc2[nH]ccc12
- IC50 (KG-1): 490 nM
- IC50 [2]: > 100 nM

Compound: Cc1ccc(C(=O)Nc2ccc(CN3CCN(C)CC3)c(C(F)(F)F)c2)cc1C#Cc1cncc(N2CCCC2)c1
- IC50 (KG-1): 119 nM
- IC50 [2]: 108 nM

Compound: Cc1ccc(C(=O)Nc2ccc(CN3CCN(C)CC3)c(C(F)(F)F)c2)cc1C#Cc1cncc(NC(C)C)c1
- IC50 (KG-1): 84.5 nM
- IC50 [2]: 59.9 nM

Compound: Cc1ccc(C(=O)Nc2ccc(CN3CCN(C)CC3)c(C(F)(F)F)c2)cc1C#Cc1cnc2cccnn12 [PONATINIB]
- IC50 (NCI-H1581 [3]): 194 nM
- inhibition in vivo at 30 mg/kg (SNU-16 [4]): 75.3%
- IC50 (RT-112): 736 nM
- IC50 (KG-1): 17.2 nM
- IC50 [5]: 1.9 nM
- IC50 (SNU-16 [6]): 33.6 nM
- IC50 (BaF3 [7]): 71.5 nM

Compound: Cc1ccc(C(=O)Nc2ccc(CN3CCN(C)CC3)c(C(F)(F)F)c2)cc1C#Cc1cncc(N2CCOCC2)c1
- IC50 (KG-1): 24.3 nM
- IC50 [2]: 89.9 nM

Compound: CC(C)c1ccc(C(=O)Nc2ccc(CN3CCN(C)CC3)c(C(F)(F)F)c2)cc1C#Cc1cncc2ccccc12
- IC50 [1]: > 100 nM

Compound: CN1CCN(Cc2ccc(NC(=O)c3cc(C#Cc4cncc5ccccc45)ccn3)cc2C(F)(F)F)CC1
- IC50 (KG-1): > 500 nM

Compound: CN1CCN(Cc2ccc(NC(=O)c3cncc(C#Cc4cncc5ccccc45)c3)cc2C(F)(F)F)CC1
- IC50 (KG-1): > 500 nM
- IC50 [2]: 2.6 nM

Compound: Cc1ccc(C(=O)Nc2ccc(CN3CCN(C)CC3)c(C(F)(F)F)c2)cc1C#Cc1cncc2c1ccn2C
- IC50 (KG-1): 10 nM
- IC50 [2]: 63.5 nM

Compound: CN1CCN(Cc2ccc(NC(=O)c3ccnc(C#Cc4cncc5ccccc45)n3)cc2C(F)(F)F)CC1
- IC50 (KG-1): > 500 nM

Compound: COc1cc(CCc2cc(NC(=O)c3ccc(N4C[C@@H](C)N[C@@H](C)C4)cc3)n[nH]2)cc(OC)c1 [FEXAGRATINIB]
- inhibition in vivo at 20 mg/kg (NCI-H1581 [17]): 79.5%

Compound: CN1CCN(Cc2ccc(NC(=O)c3ccnc(C#Cc4cncc5ccccc45)c3)cc2C(F)(F)F)CC1
- IC50 (KG-1): 427 nM
- IC50 [2]: 6.5 nM

Compound: Cc1ccc(C(=O)Nc2ccc(CN3CCN(C)CC3)c(C(F)(F)F)c2)cc1C#Cc1cncc(N2CCN(C)CC2)c1
- IC50 [1]: 5.7 nM
- IC50 (KG-1): 21.7 nM
- IC50 [2]: 21.8 nM

Continued, in another order:

- IC50 [2]: 105 nM
Compound: CCN(CC)c1cncc(C#Cc2cc(C(=O)Nc3ccc(CN4CCN(C)CC4)c(C(F)(F)F)c3)ccc2C)c1
- IC50 (KG-1): 58.3 nM

- IC50 [1]: 1.2 nM
- IC50 [2]: 79.1 nM
Compound: Cc1ccc(C(=O)Nc2ccc(CN3CCN(C)CC3)c(C(F)(F)F)c2)cc1C#Cc1cncc2ccccc12
- IC50 (KG-1): 175 nM

- IC50 [2]: 91.4 nM
Compound: CN1CCN(Cc2ccc(NC(=O)c3ccc(Cl)c(C#Cc4cncc5ccccc45)c3)cc2C(F)(F)F)CC1
- IC50 (KG-1): 88.2 nM

- IC50 [1]: 12.8 nM
- IC50 [2]: 110 nM
Compound: COc1cncc(C#Cc2cc(C(=O)Nc3ccc(CN4CCN(C)CC4)c(C(F)(F)F)c3)ccc2C)c1
- IC50 (KG-1): 125 nM

- IC50 [2]: 5.5 nM
Compound: CN1CCN(Cc2ccc(NC(=O)c3ccc(F)c(C#Cc4cncc5ccccc45)c3)cc2C(F)(F)F)CC1
- IC50 (KG-1): 27.8 nM

- IC50 (BaF3 [8]): 131 nM
- IC50 [9]: > 100 nM
- IC50 [1]: 0.5 nM
- IC50 (NCI-H1581 [3]): 57 nM
- AUC(0-t) at 24 h [10]: 11400 ng·h/mL
- IC50 [12]: 0.3 nM
- IC50 (BaF3 [13]): 37.2 nM
- IC50 [14]: 5.5 nM
- inhibition [15]: Dose-dependent effect
- IC50 [16]: 23.2 nM
- IC50 [18]: 5.5 nM
- IC50 [20]: 10.8 nM
- IC50 [21]: 1 nM
- IC50 [22]: 62.7 nM
- IC50 [5]: 7.5 nM
- IC50 [23]: 1.3 nM
- IC50 (BaF3 [24]): 489 nM
- IC50 [2]: 48.7 nM
- IC50 [25]: 5.6 nM
- inhibition [26]: Dose-dependent effect
- IC50 (SNU-16 [6]): 26.4 nM
- IC50 (BaF3 [7]): 33.4 nM
- inhibition [27]: Dose-dependent effect
Compound: CN1CCN(Cc2ccc(NC(=O)c3ccc(Cl)c(C#Cc4cncc(N5CCOCC5)c4)c3)cc2C(F)(F)F)CC1
- inhibition in vivo at 5 mg/kg (NCI-H1581 [11]): 8.3%
- inhibition in vivo at 20 mg/kg (NCI-H1581 [17]): 73.4%
- inhibition in vivo at 20 mg/kg (SNU-16 [19]): 93.9%
- IC50 (RT-112): 514 nM
- IC50 (KG-1): 7.5 nM

- IC50 [1]: > 100 nM
Compound: CN1CCN(Cc2ccc(NC(=O)c3ccc(C(F)(F)F)c(C#Cc4cncc5ccccc45)c3)cc2C(F)(F)F)CC1
- IC50 (KG-1): > 500 nM

- IC50 [2]: 2.5 nM
Compound: CN1CCN(Cc2ccc(NC(=O)c3cccc(C#Cc4cncc5ccccc45)c3)cc2C(F)(F)F)CC1
- IC50 (KG-1): 67.6 nM
